The source made the active and inactive calls. The rule behind the calls is not given here.
Assays:
Homo sapiens [1] = organism: Homo sapiens; experiment: Inhibition of Wnt/beta-catenin signaling in human U2OS cells expressing GFP-fused Fzd1 assessed as GFP-Fzd1 internalization by measuring number of punctate formed at 12.5 uM after 6 hrs by confocal microscopic method; assay type: cell-based
Procedure, shortened: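 U2OS cells stably expressing Frizzled1-GFP were plated in confocal dishes for 24 h, then treated with 12.5 μM compound in DMSO or DMSO for 6 h at 37°C and fixed in 4% paraformaldehyde. Confocal images (488-nm excitation) were read twice, blinded, and punctate was scored versus control on a 0–5 scale (0, 1, 3, 5).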

[2] = (§1) Inhibition of Wnt/beta-catenin signaling (unknown origin) expressed in HEK293 cells assessed as inhibition of Wnt3A-stimulated beta-catenin response transcription after 6 hrs by TOPflash dual luciferase reporter gene assay; assay type: cell-based; conditions: Homo sapiens, HEK293, 6 h
Procedure, shortened: (§2)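 HEK293 cells stably carrying p8xTOPFlash and Renilla pRL-TK were seeded at confluency and given Wnt-3A conditioned medium (from L Wnt-3A cells) containing compound, 0.04–10 μM, or DMSO for 6 h. Lysates were read by dual-luciferase assay. The DMSO/Wnt3A signal was set as 100%, and curves were fit (mean ± SEM, n ≥ 3). Percent inhibition at 10 μM was reported where no IC50 could be fitted.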

Homo sapiens [3] = organism: Homo sapiens; experiment: as §1; assay type: cell-based; procedure, shortened: as §2
Homo sapiens [4] = organism: Homo sapiens; experiment: Inhibition of Wnt/beta-catenin signaling in human HCT116 cells assessed as downregulation of cytosolic beta-catenin protein expression at 5 uM after 18 hrs by Western blot method; assay type: cell-based
Procedure, shortened: (§3)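 HCT-116 (McCoy's 5A) or SW480 (MEM) cells, each with 10% FBS, were grown 48 h on poly-D-lysine-coated wells to 60–80% confluency. Fresh medium with compound or DMSO (0.1% final) was added for 18 h. Cytosolic fractions (β-catenin, Axin2) were isolated with hypotonic buffer, or whole cells were lysed in Laemmli buffer (c-Myc, Cyclin D1, Survivin). Immunoblots used β-actin as loading control.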

Homo sapiens [5] = organism: Homo sapiens; experiment: Inhibition of Wnt/beta-catenin signaling in human HCT116 cells assessed as downregulation of cytosolic Axin2 protein expression at 5 uM after 18 hrs by Western blot method; assay type: cell-based; procedure, shortened: as §3
Homo sapiens [6] = organism: Homo sapiens; experiment: Inhibition of Wnt/beta-catenin signaling in human HCT116 cells assessed as downregulation of c-Myc protein expression at 5 uM after 18 hrs by Western blot method; assay type: cell-based; procedure, shortened: as §3
Homo sapiens [7] = organism: Homo sapiens; experiment: Inhibition of Wnt/beta-catenin signaling in human HCT116 cells assessed as downregulation of Cyclin D1 protein expression at 5 uM after 18 hrs by Western blot method; assay type: cell-based; procedure, shortened: as §3
Homo sapiens [8] = organism: Homo sapiens; experiment: Inhibition of Wnt/beta-catenin signaling in human HCT116 cells assessed as downregulation of survivin protein expression at 5 uM after 18 hrs by Western blot method; assay type: cell-based; procedure, shortened: as §3
Homo sapiens [9] = organism: Homo sapiens; experiment: Inhibition of Wnt/beta-catenin signaling in human SW480 cells assessed as downregulation of cytosolic beta-catenin protein expression at 5 uM after 18 hrs by Western blot method; assay type: cell-based; procedure, shortened: as §3
Homo sapiens [10] = organism: Homo sapiens; experiment: Inhibition of Wnt/beta-catenin signaling in human SW480 cells assessed as downregulation of cytosolic Axin2 protein expression at 5 uM after 18 hrs by Western blot method; assay type: cell-based; procedure, shortened: as §3
Homo sapiens [11] = organism: Homo sapiens; experiment: Inhibition of Wnt/beta-catenin signaling in human SW480 cells assessed as downregulation of c-Myc protein expression at 5 uM after 18 hrs by Western blot method; assay type: cell-based; procedure, shortened: as §3
Homo sapiens [12] = organism: Homo sapiens; experiment: Inhibition of Wnt/beta-catenin signaling in human SW480 cells assessed as downregulation of Cyclin D1 protein expression at 5 uM after 18 hrs by Western blot method; assay type: cell-based; procedure, shortened: as §3
Homo sapiens [13] = organism: Homo sapiens; experiment: Inhibition of Wnt/beta-catenin signaling in human SW480 cells assessed as downregulation of survivin protein expression at 5 uM after 18 hrs by Western blot method; assay type: cell-based; procedure, shortened: as §3
HCT-116 [14] = experiment: Effect on ATP homeostasis in human HCT116 cells assessed as reduction in ATP level at 0.5 to 2 uM after 3 hrs in glucose supplemented media by ATP bioluminescent assay; assay type: ADME, cell-based; conditions: hct-116, 3 h
Procedure, shortened: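 HCT-116 cells attached overnight on poly-D-lysine plates, then treated 3 h at 37°C in DMEM with 2mM sodium pyruvate, 2mM L-glutamine and 5mM glucose (0.1% final DMSO). ATP was read by luciferase bioluminescence after lysis with Somatic Cell ATP Releasing Reagent, normalized to DMSO control.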

HCT-116 [15] = experiment: Effect on ATP homeostasis in human HCT116 cells assessed as reduction in ATP level after 3 hrs in absence of glucose by ATP bioluminescent assay; assay type: ADME, cell-based; conditions: for Activity: human, hct-116, 3 h
Procedure, shortened: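 HCT-116 cells attached overnight on poly-D-lysine plates in McCoy's 5A/10% FBS, then switched to glucose-free DMEM with 2mM sodium pyruvate and 2mM L-glutamine containing compound (0.1% final DMSO). After 3 h at 37°C, 5% CO2, cells were lysed in Somatic Cell ATP Releasing Reagent and ATP was read by luciferase bioluminescence, normalized to DMSO control.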

Homo sapiens [16] = organism: Homo sapiens; experiment: Inhibition of Wnt/beta-catenin signaling (unknown origin) expressed in HEK293 cells assessed as inhibition of Wnt3A-stimulated beta-catenin response transcription at 0.16 uM after 6 hrs by TOPflash dual luciferase reporter gene assay relative to control; assay type: cell-based
Procedure, shortened: (§4)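 TOPFlash/Renilla stable HEK293 cells were split from the same batch as parallel ATP assay plates, attached overnight, then treated 6 h with compound in Wnt-3A conditioned medium. Dual-luciferase read-out was taken relative to the DMSO control. Three separate experiments used different cell batches.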

HCT-116 [17] = experiment: Effect on ATP homeostasis in human HCT116 cells assessed as reduction in ATP level at 0.16 uM after 3 hrs in absence of glucose by ATP bioluminescent assay; assay type: ADME, cell-based; conditions: hct-116, 3 h
HEK293 (Homo sapiens) = experiment: Effect on ATP homeostasis in human HEK293 cells assessed as reduction in ATP level after 3 hrs in absence of glucose by ATP bioluminescent assay; conditions: HEK293, 3 h
Homo sapiens [18] = organism: Homo sapiens; experiment: Inhibition of Wnt/beta-catenin signaling (unknown origin) expressed in HEK293 cells assessed as inhibition of Wnt3A-stimulated beta-catenin response transcription at 10 uM after 6 hrs by TOPflash dual luciferase reporter gene assay relative to control; assay type: cell-based; procedure, shortened: as §2
HCT-116 [19] = experiment: Effect on ATP homeostasis in human HCT116 cells assessed as reduction in ATP level at 0.31 uM after 3 hrs in absence of glucose by ATP bioluminescent assay; assay type: ADME, cell-based; conditions: hct-116, 3 h
Homo sapiens [20] = organism: Homo sapiens; experiment: Inhibition of Wnt/beta-catenin signaling (unknown origin) expressed in HEK293 cells assessed as inhibition of Wnt3A-stimulated beta-catenin response transcription at 0.63 uM after 6 hrs by TOPflash dual luciferase reporter gene assay relative to control; assay type: cell-based; procedure, shortened: as §4
HCT-116 [21] = experiment: Effect on ATP homeostasis in human HCT116 cells assessed as reduction in ATP level at 0.63 uM after 3 hrs in absence of glucose by ATP bioluminescent assay; assay type: ADME, cell-based; conditions: hct-116, 3 h
Homo sapiens [22] = organism: Homo sapiens; experiment: Inhibition of Wnt/beta-catenin signaling (unknown origin) expressed in HEK293 cells assessed as inhibition of Wnt3A-stimulated beta-catenin response transcription at 0.31 uM after 6 hrs by TOPflash dual luciferase reporter gene assay relative to control; assay type: cell-based
Procedure, shortened: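 HEK293 cells stably carrying p8xTOPFlash and a Renilla luciferase control (pRL-TK), grown in MEM with 10% FBS and 1ug/mL puromycin. Cells were seeded at confluence, then given Wnt-3A conditioned medium (from L Wnt-3A cells) with compound (0.04 to 10μM) or DMSO for 6 h. Lysates were read by dual luciferase, with the Wnt3A + DMSO signal set as 100%.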

In the case of `Oc1ccc(Cl)cc1-c1nc2cc(C(F)(F)F)ccc2[nH]1`, the Activity (Homo sapiens [1]) is reported as 3, the IC50 [2] is reported as 230 to 270 nM and the inhibition (Homo sapiens [3]) is reported as “Dose-dependent effect”. The inhibition (Homo sapiens [4]) was “Active”, the inhibition (Homo sapiens [5]) was “Active” and the inhibition (Homo sapiens [6]) was “Active”. For the same compound, the inhibition (Homo sapiens [7]) was “Active”, the inhibition (Homo sapiens [8]) was “Active” and the inhibition (Homo sapiens [9]) was “Active”. For the same compound, the inhibition (Homo sapiens [10]) was “Active”, the inhibition (Homo sapiens [11]) was “Active” and the inhibition (Homo sapiens [12]) was “Active”. For the same compound, the inhibition (Homo sapiens [13]) was “Active”, the Activity (HCT-116 [14]) was “Non-Toxic” and the Activity (HCT-116 [15]) was “Dose-dependent effect”. For the same compound, the inhibition (Homo sapiens [16]) was 40 to 50%, the Activity (HCT-116 [17]) was “Non-Toxic” and the EC50 (HEK293 (Homo sapiens)) was ≥ 5 µM.

With `O=[N+]([O-])c1ccc2[nH]c(-c3ccccc3NS(=O)(=O)c3c(F)cccc3F)nc2c1` the Activity (Homo sapiens [1]) was 0 and the inhibition (Homo sapiens [18]) was 15%.

For `O=[N+]([O-])c1ccc2[nH]c(-c3cc(Cl)ccc3O)nc2c1`, the Activity (HCT-116 [14]) was “Non-Toxic”, the Activity (HCT-116 [15]) was “Dose-dependent effect” and the Activity (HCT-116 [19]) was “Non-Toxic”.

With `O=[N+]([O-])c1ccc2[nH]c(-c3cc(F)ccc3O)nc2c1` the Activity (Homo sapiens [1]) was 2, the IC50 [2] was 620 to 1150 nM and the inhibition (Homo sapiens [3]) was “Dose-dependent effect”. The inhibition (Homo sapiens [4]) was “Active”, the inhibition (Homo sapiens [5]) was “Active” and the inhibition (Homo sapiens [6]) was “Active”. The inhibition (Homo sapiens [7]) was “Active”, the inhibition (Homo sapiens [8]) was “Active” and the inhibition (Homo sapiens [9]) was “Active”. The inhibition (Homo sapiens [10]) was “Active”, the inhibition (Homo sapiens [11]) was “Active” and the inhibition (Homo sapiens [12]) was “Active”. For the same compound, the inhibition (Homo sapiens [13]) was “Active”, the Activity (HCT-116 [14]) was “Non-Toxic” and the IC50 (HCT-116 [15]; Homo sapiens, HCT-116, 3 h) was 6 µM. The Activity (HCT-116 [15]) was “Dose-dependent effect”, the inhibition (Homo sapiens [20]) was “Active” and the Activity (HCT-116 [21]) was “Non-Toxic”. The EC50 (HEK293 (Homo sapiens)) was > 5 µM.

With `COc1ccc(O)c(-c2nc3cc([N+](=O)[O-])ccc3[nH]2)c1` the Activity (Homo sapiens [1]) was 0 and the IC50 [2] was 4190 nM.

`O=[N+]([O-])c1ccc2nc(-c3ccccc3O)[nH]c2c1` showed an Activity (Homo sapiens [1]) of 0 and an IC50 [2] of 4440 nM.

`CS(=O)(=O)Nc1ccccc1-c1nc2cc([N+](=O)[O-])ccc2[nH]1` gave an Activity (Homo sapiens [1]) of 0 and an inhibition (Homo sapiens [18]) of 50%.

For `Cc1ccc(S(=O)(=O)Nc2ccccc2-c2nc3cc([N+](=O)[O-])ccc3[nH]2)cc1`, the Activity (Homo sapiens [1]) was 0 and the inhibition (Homo sapiens [18]) was 53%.

Work on `Oc1ccc(Cl)cc1-c1nc2ccccc2[nH]1` yielded an Activity (Homo sapiens [1]) of 0 and an IC50 [2] of 2670 nM.

With `Cc1ccc(S(=O)(=O)Nc2ccc(Cl)cc2-c2nc3cc(C(F)(F)F)ccc3[nH]2)cc1` the Activity (Homo sapiens [1]) was 0 and the IC50 [2] was 3200 nM.

With `O=[N+]([O-])c1ccc2nc(-c3cc(Cl)ccc3O)[nH]c2c1` the Activity (Homo sapiens [1]) was 3, the IC50 [2] was 360 to 480 nM and the inhibition (Homo sapiens [3]) was “Dose-dependent effect”. For the same compound, the inhibition (Homo sapiens [4]) was “Active”, the inhibition (Homo sapiens [5]) was “Active” and the inhibition (Homo sapiens [6]) was “Active”. The inhibition (Homo sapiens [7]) was “Active”, the inhibition (Homo sapiens [8]) was “Active” and the inhibition (Homo sapiens [9]) was “Active”. The inhibition (Homo sapiens [10]) was “Active”, the inhibition (Homo sapiens [11]) was “Active” and the inhibition (Homo sapiens [12]) was “Active”. The inhibition (Homo sapiens [13]) was “Active”, the inhibition (Homo sapiens [22]) was 40% and the EC50 (HEK293 (Homo sapiens)) was 2.9 µM.

With `Cc1ccc(S(=O)(=O)Nc2ccccc2-c2nc3cc(C(F)(F)F)ccc3[nH]2)cc1` the Activity (Homo sapiens [1]) was 0 and the inhibition (Homo sapiens [18]) was 57%.

Source: ChEMBL document CHEMBL3992558, “Benzimidazole inhibitors from the Niclosamide chemotype inhibit Wnt/β-catenin signaling with selectivity over effects on ATP homeostasis” (Bioorg Med Chem, 2017)
